VIM-2 inhibitor: VIM-2 metallo-beta-lactamase inhibitors, primary screen, biochemical, epi-absorbance readout, Pseudomonas aeruginosa enzyme. purified VIM-2, nitrocefin hydrolysis, epi-absorbance fluorescence. inhibition, % at 5.6 µM. hit rate 0.89% among 290,000;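 active means inhibition above the mean of all tested compounds plus 3 SD, cutoff set per screening run, cut at about 7.5% in these data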;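 further: red hydrolysis product quenches plate fluorescence so inhibitors raise well fluorescence; 0% = enzyme with DMSO and 100% = DMSO without enzyme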
IMP-1 inh: IMP-1 metallo-beta-lactamase inhibitors, primary screen, biochemical, epi-absorbance readout, Pseudomonas aeruginosa enzyme; AID 1556, 2009; purified IMP-1, nitrocefin hydrolysis, epi-absorbance fluorescence; hit rate 0.45% among 290,000; inhibition, % at 5.6 µM;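 active means inhibition above the mean plus 3 SD of all compounds in the same screening run, cut at about 4.5% in these data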;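 further: 0% = IMP-1 with DMSO and 100% = DMSO wells lacking enzyme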
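Test system: recombinant IMP-1 enzyme, purified / Medium: HEPES buffer pH 7.1 with ZnSO4 and Brij 35 / Doses: single dose, 5.6 µM / Times: 25 °C, 15 min preincubation, 25 min reaction / Detection: Epi-absorbance via hydrolysed-nitrocefin quenching of white-plate fluorescence, 480/530 nm, EDTA stop / Evaluation: percent inhibition from optical density relative to buffer-blank wells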
procasp3 activ: activators of human procaspase-3 D3A mutant, primary screen, biochemical, absorbance, PC-3 D3A mutant, single concentration | AID 463141, 2010 | recombinant procaspase-3 D3A, Ac-DEVD-pNA absorbance 405 nm | activation, % at 8.5 µM | hit rate 0.11% among 330,000;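 active means activation above the mean of all tested compounds plus 3 SD, cut at about 21% in these data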;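 further: 0% = DMSO alone and 100% = DMSO wells spiked with extra 5 µM PC-3 D3A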
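Test system: Procaspase-3 D3A mutant; medium: Zinc-free HEPES/NaCl buffer with 0.01% Triton X-100 at pH 7.4; reagent: DEVD-pNA substrate; doses: one concentration, 8.5 µM nominal, 0.8% DMSO; times: 1 h preincubation plus 2 h reaction at 25 °C; signal: Epi-absorbance at 405 nm of released p-nitroaniline, 0 and 120 min; replicates: singlicate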
PolyA inhibitor: polyadenylation inhibitors in yeast reporter cells, primary screen, luminescence, S. cerevisiae; hit rate 0.02% among 300,000; activity score, % at 12 µM; S. cerevisiae SKY197-pL101 polyadenylation reporter, beta-gal luminescence; efflux-impaired pdr1/pdr3 knockout yeast; score 100 = 6 SD above DMSO;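 active means lowest replicate activity score at least 50, where 100 means six control SD above control mean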;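 further: yeast exposed to compound for 9 h at 30 °C; higher score means more reporter readthrough which indicates perturbed polyadenylation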
procasp7 counter: procaspase-7 activators, primary screen, counter-screen for procaspase-3 activator project, biochemical, absorbance, HTS, human; recombinant procaspase-7, Ac-DEVD-pNA absorbance 405 nm; D23A/D198A/D206A triple mutant, cannot self-cleave; scale: DMSO 0, 5 µM enzyme 100; activation, % at 8.5 µM; hit rate 0.093% among 330,000; AID 463210, 2010;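 active means percent activation above the screen-wide mean plus 3 SD, cut at about 25% in these data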
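System: Procaspase-7 triple mutant (PC-7 D3A); measure: % activation from two-timepoint absorbance difference, scaled to controls; times: 1 h compound preincubation, 2 h substrate cleavage, 25 °C; also added: Ac-DEVD-pNA substrate, 400 µM as added; measured by: Epi-absorbance of released pNA at 405 nm, two timepoints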
Neddylation inh: inhibitors of cullin neddylation, primary screen, biochemical, TR-FRET, uHTS, NAE and Ubc12; NEDD8-conjugating enzyme Ubc12 (Homo sapiens) + NEDD8-activating enzyme E1 regulatory …; calls only at 25 µM; AID 651699, 2012; hit rate 0.58% among 360,000; in the data active means inhibition above about 36%
Target sequence (P61081 whole entry, looked up): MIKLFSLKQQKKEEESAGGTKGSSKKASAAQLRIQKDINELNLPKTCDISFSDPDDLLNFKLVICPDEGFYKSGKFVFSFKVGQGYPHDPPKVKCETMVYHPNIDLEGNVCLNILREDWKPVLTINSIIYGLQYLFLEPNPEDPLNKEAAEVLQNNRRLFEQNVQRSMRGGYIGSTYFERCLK
Target sequence (Q13564 whole entry, looked up): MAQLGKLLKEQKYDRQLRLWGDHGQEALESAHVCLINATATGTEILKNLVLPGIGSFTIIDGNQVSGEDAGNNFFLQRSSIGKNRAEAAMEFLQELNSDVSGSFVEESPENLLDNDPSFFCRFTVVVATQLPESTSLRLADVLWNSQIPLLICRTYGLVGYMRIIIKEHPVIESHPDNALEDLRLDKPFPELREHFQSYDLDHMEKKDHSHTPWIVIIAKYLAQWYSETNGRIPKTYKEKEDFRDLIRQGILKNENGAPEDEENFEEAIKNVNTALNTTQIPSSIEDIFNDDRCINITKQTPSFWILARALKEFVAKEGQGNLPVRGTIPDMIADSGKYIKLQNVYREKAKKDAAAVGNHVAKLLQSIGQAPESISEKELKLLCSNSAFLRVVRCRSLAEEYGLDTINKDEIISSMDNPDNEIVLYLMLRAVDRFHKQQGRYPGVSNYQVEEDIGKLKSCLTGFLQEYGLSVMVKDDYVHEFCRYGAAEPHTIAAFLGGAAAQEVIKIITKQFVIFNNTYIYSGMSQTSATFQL
Active calls of the source: *. Shown are actives, neighbours in structure and some others; about 1.7% of the full set was active somewhere.

Screening c1ccc(N2CCN(c3ncnc4c3oc3ccccc34)CC2)cc1 returned VIM-2 inhibitor -1, IMP-1 inh -1, procasp3 activ 1, PolyA inhibitor 5, procasp7 counter 11 and Neddylation inh inactive.
For C=CCn1c(C)nnc1SCC(=O)c1c(N)n(C2CC2)c(=O)[nH]c1=O the results were Neddylation inh inactive.
For OC1=C(O)c2nc3cc(F)ccc3nc21 the results were VIM-2 inhibitor 8.2*, IMP-1 inh -3, procasp3 activ -5, PolyA inhibitor 2, procasp7 counter -2 and Neddylation inh inactive.
`O=C(Nc1cccc(-c2cn3ccccc3n2)c1)c1cccc(Cl)c1` gave VIM-2 inhibitor -2, IMP-1 inh -1, procasp3 activ -7, PolyA inhibitor 1, procasp7 counter 5 and Neddylation inh active.
`N=c1c(C(=O)NCC2CCCO2)cc2c(=O)n3ccccc3nc2n1Cc1ccccc1` (stereo unspecified) gave VIM-2 inhibitor 7, IMP-1 inh -2, procasp3 activ -14, PolyA inhibitor -9 and procasp7 counter -14.
Screening CC(=O)c1ccc(C2CC(OCCF)=CC(=O)O2)cc1 (stereo unspecified) returned Neddylation inh inactive.
Cc1cc(=O)oc2cc(OC(C)C(=O)O)c(Cl)cc12 (stereo unspecified) was read as VIM-2 inhibitor -5, IMP-1 inh -2, procasp3 activ -3, PolyA inhibitor 11, procasp7 counter 5 and Neddylation inh inactive.
Screening CCN(CC)c1ccc(-c2sc(Nc3ccccc3)n[n+]2-c2ccc(F)cc2)cc1 returned VIM-2 inhibitor 3, IMP-1 inh 5.0*, procasp3 activ -10, PolyA inhibitor 11, procasp7 counter -15 and Neddylation inh inactive.
`COc1cccc(Cn2c(=O)c3ccccc3n3nc(C)cc23)c1` gave VIM-2 inhibitor 9.1*, IMP-1 inh 1, procasp3 activ 7, PolyA inhibitor -19, procasp7 counter -2 and Neddylation inh inactive.
`CC(Oc1cc2oc(=O)c3c(c2cc1Cl)CCCC3)C(=O)NCC1CCC(C(=O)O)CC1` (stereo unspecified) gave VIM-2 inhibitor 2, IMP-1 inh -1, procasp3 activ 10, PolyA inhibitor 2, procasp7 counter 10 and Neddylation inh inactive.
O=S1(=O)CC(N2CCN(Cc3ccccc3F)CC2)CN1Cc1cn(Cc2ccc(Cl)cc2)nn1 (stereo unspecified) was read as Neddylation inh inactive.
O=C(COc1ccc2c3c(c(=O)oc2c1)CCCC3)N[C@@H](Cc1ccccc1)C(=O)O was read as VIM-2 inhibitor 0, IMP-1 inh -2, procasp3 activ 8, PolyA inhibitor -13, procasp7 counter 4 and Neddylation inh active.
`c1csc(-c2nn3cnnc3c3ccccc23)c1` gave VIM-2 inhibitor 12*, IMP-1 inh -3, procasp3 activ 5, PolyA inhibitor 10, procasp7 counter 8 and Neddylation inh inactive.
`O=C(CCc1nc2cccnc2n1Cc1ccccc1)N1CCOCC1` gave VIM-2 inhibitor -2, IMP-1 inh -3, procasp3 activ 0, PolyA inhibitor 9, procasp7 counter -1 and Neddylation inh inactive.
`CCn1c(=O)c2cc(C(=O)NCCCOC)sc2c2ccccc21` gave VIM-2 inhibitor 9.0*, IMP-1 inh -2, procasp3 activ -3, PolyA inhibitor -6 and procasp7 counter -3.
Screening C[C@@H]1C(c2ccccc2)=NN(c2ccccc2)[C@H]1C(=O)N1CCOC1=O returned procasp3 activ -4 and procasp7 counter 3.

Source: PubChem BioAssay
